ChEMBL document CHEMBL3526106, “Cytochrome P450 regulation by α-tocopherol in Pxr-null and PXR-humanized mice” (Drug Metab Dispos, 2013)

How the values were obtained:
Cyp2c29 [1] = experiment: Induction of Cyp2c29 gene expression in wild type mouse liver at 50 mg/kg dosed through gavage daily for 4 days by qPCR method; type: ADME, organism-based; set-up: dose 50 mg/kg; conditions: po, read-out: FC
Ugt2b34 = experiment: Induction of Ugt2b34 gene expression in wild type mouse liver at 50 mg/kg dosed through gavage daily for 4 days by qPCR method; type: ADME, organism-based; set-up: dose 50 mg/kg; conditions: po, read-out: FC
[2] = target: T1, PXR (Nuclear receptor subfamily 1 group I member 2) (Mus musculus, UniProt O54915); experiment: Activation of mouse PXR expressed in human HepG2 cells at 10 uM after 24 hrs by firefly luciferase DR3 reporter gene assay; type: ADME, cell-based; conditions: human HepG2 cells expressing mouse PXR, read-out: FC
T1 sequence (O54915 whole entry): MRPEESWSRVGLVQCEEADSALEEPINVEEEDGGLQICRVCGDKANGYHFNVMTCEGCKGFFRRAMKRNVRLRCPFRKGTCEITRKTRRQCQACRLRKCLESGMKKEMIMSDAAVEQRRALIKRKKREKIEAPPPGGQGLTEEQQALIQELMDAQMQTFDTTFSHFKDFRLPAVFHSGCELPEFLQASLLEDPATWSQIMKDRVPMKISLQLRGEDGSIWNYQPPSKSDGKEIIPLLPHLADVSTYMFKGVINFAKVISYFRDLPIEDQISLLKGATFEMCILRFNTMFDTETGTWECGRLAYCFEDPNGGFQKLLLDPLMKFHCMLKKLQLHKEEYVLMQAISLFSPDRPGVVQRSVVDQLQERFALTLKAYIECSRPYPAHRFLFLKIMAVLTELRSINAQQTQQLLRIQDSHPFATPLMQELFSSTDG
In short: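 HepG2 cells grown in DMEM + 10% FBS were transfected with 10 ng mouse PXR, 100 ng DR3 firefly luciferase reporter and 2 ng Renilla pRL-SV40. Compound in DMSO was added 24 h after transfection and left for 24 h. Dual luciferase was then read, firefly normalized to Renilla per well, and expressed as fold over DMSO control.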

Ugt1a9 = experiment: Induction of Ugt1a9 gene expression in wild type mouse liver at 50 mg/kg dosed through gavage daily for 4 days by qPCR method; type: ADME, organism-based; set-up: dose 50 mg/kg; conditions: po, read-out: FC
Cyp2c55 = experiment: Induction of Cyp2c55 gene expression in wild type mouse liver at 50 mg/kg dosed through gavage daily for 4 days by qPCR method; type: ADME, organism-based; set-up: dose 50 mg/kg; conditions: po, read-out: FC
Cyp2b10 = experiment: Induction of Cyp2b10 gene expression in wild type mouse liver at 50 mg/kg dosed through gavage daily for 4 days by qPCR method; type: ADME, organism-based; set-up: dose 50 mg/kg; conditions: po, read-out: FC
Ugt1a10 [3] = experiment: Induction of Ugt1a10 gene expression in PXR null mouse liver at 50 mg/kg dosed through gavage daily for 4 days by qPCR method; type: ADME, organism-based; set-up: dose 50 mg/kg; conditions: po, read-out: FC
Cyp3a11 = experiment: Induction of Cyp3a11 gene expression in wild type mouse liver at 50 mg/kg dosed through gavage daily for 4 days by qPCR method; type: ADME, organism-based; set-up: dose 50 mg/kg; conditions: po, read-out: FC
Ugt1a1 = experiment: Induction of Ugt1a1 gene expression in wild type mouse liver at 50 mg/kg dosed through gavage daily for 4 days by qPCR method; type: ADME, organism-based; set-up: dose 50 mg/kg; conditions: po, read-out: FC
Ugt2b5 = experiment: Induction of Ugt2b5 gene expression in wild type mouse liver at 50 mg/kg dosed through gavage daily for 4 days by qPCR method; type: ADME, organism-based; set-up: dose 50 mg/kg; conditions: po, read-out: FC
Mus musculus [4] = experiment: Reduction in Ugt1a6b gene expression in wild type mouse liver at 50 mg/kg dosed through gavage daily for 4 days by qPCR method; type: ADME, organism-based; set-up: dose 50 mg/kg; conditions: in vivo, po, 96 h
Cyp2c29 [5] = experiment: Induction of Cyp2c29 gene expression in male PXR null mouse liver at 50 mg/kg dosed through gavage daily for 4 days by qPCR method; conditions: po, read-out: FC
Ugt1a10 [6] = experiment: Induction of Ugt1a10 gene expression in wild type mouse liver at 50 mg/kg dosed through gavage daily for 4 days by qPCR method; type: ADME, organism-based; set-up: dose 50 mg/kg; conditions: po, read-out: FC
Mus musculus [7] = experiment: Reduction in Ugt1a6a gene expression in PXR-humanized mouse liver at 10 mg/kg dosed through gavage daily for 4 days by qPCR method; conditions: in vivo, po, 96 h
Mus musculus [8] = experiment: Reduction in Ugt1a6b gene expression in PXR-humanized mouse liver at 10 mg/kg dosed through gavage daily for 4 days by qPCR method; conditions: in vivo, po, 96 h
Mus musculus [9] = experiment: Drug level in male PXR null mouse treated with 500 mg/kg for 7 to 14 days dosed through vitamin E-deficient base diet by UPLC-ESI-QTOFMS method based metabolomics analysis; type: ADME, organism-based; set-up: dose 500 mg/kg; conditions: in vivo, po
Mus musculus [10] = experiment: Drug level in male wild type mouse treated with 500 mg/kg for 7 to 14 days dosed through vitamin E-deficient base diet by UPLC-ESI-QTOFMS method based metabolomics analysis; type: ADME, organism-based; set-up: dose 500 mg/kg; conditions: in vivo, po
Mus musculus [11] = experiment: Drug level in male PXR-humanized mouse treated with 500 mg/kg for 7 to 14 days dosed through vitamin E-deficient base diet by UPLC-ESI-QTOFMS method based metabolomics analysis; type: ADME, organism-based; set-up: dose 500 mg/kg; conditions: in vivo, po

CC(=O)[C@H]1[C@H](C#N)C[C@H]2[C@@H]3CC=C4C[C@@H](O)CC[C@]4(C)[C@H]3CC[C@@]21C [PREGNENOLONE CARBONITRILE]
fold induction at 96 h (Cyp2c29 [1]): 9.2
fold induction at 96 h (Ugt2b34): 3.2
fold induction at 24 h, 10 µM [2]: 9.5
fold induction at 96 h (Ugt1a9): 9.4
fold induction at 96 h (Cyp2c55): 303
fold induction at 96 h (Cyp2b10): 160
fold induction at 96 h (Ugt1a10 [3]): 1.8
fold induction at 96 h (Cyp3a11): 20.9
fold induction at 96 h (Ugt1a1): 3.1
fold induction at 96 h (Ugt2b5): 1.4
fold change (FC) (Mus musculus [4]): 1.3
fold induction at 96 h (Cyp2c29 [5]): 1.6
fold induction at 96 h (Ugt1a10 [6]): 2.8
fold change (FC) (Mus musculus [7]): 2
fold change (FC) (Mus musculus [8]): 1.8

CN1CC(=O)NC1=N [CREATININE]
Drug metabolism (Mus musculus [9]): metabolite_detected
Drug metabolism (Mus musculus [10]): metabolite_detected
Drug metabolism (Mus musculus [11]): metabolite_detected
